We go through 4 compounds from ChEMBL document CHEMBL1136508, “[3H]-methoxymethyl-MTEP and [3H]-methoxy-PEPy: potent and selective radioligands for the metabotropic glutamate subtype 5 (mGlu5) receptor” (Bioorg Med Chem Lett, 2003).

A short description of data set [1]: Lipophilicity (Log D) was determined. In kind it is physicochemical. As to conditions: octanol/water. The essentials: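 LogD was determined by an HPLC method.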
Data set [2] addresses Metabotropic glutamate receptor 5 (Rattus norvegicus, UniProt P31424). The experiment in a line: Binding affinity towards mGlu5 receptors in rat brain membranes was evaluated. In kind it is cell membranes. The procedure, abridged: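 Displacement of [3H]-methoxy-PEPy (specific activity 67.6 Ci/mmol) binding to rat brain membranes, incubated at room temperature (equilibrium within 60 min). Nonspecific binding was defined with an unlabelled mGlu5 antagonist as cold displacer. Concentration–response curves gave IC50 values.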

Data set [3] concerns the target T1, Metabotropic glutamate receptor 5 (Homo sapiens, UniProt P41594). The data set is described as follows: In vitro functional potency using an automated assay employing LtK-cells stably expressing human recombinant mGlu5 receptor by measuring changes in cytosolic [Ca2+] concentration. The procedure, abridged: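 Ltk- cells stably expressing recombinant human mGlu5 were loaded with fura-2. Glutamate-evoked rises in cytosolic Ca2+ were read by fluorescence. Concentration–response curves used 12 concentrations in duplicate wells, from two or more separate experiments.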

For data set [4], the target named is T1, Metabotropic glutamate receptor 5. The experiment in a line: Binding affinity towards human mGlu5 receptors expressed in LtK-cells. It counts as cell-based.

Broadly, the logD is lipophilicity at a set pH, counting ionised and neutral species. Usually IC50 stands for the concentration at which inhibition is half-maximal.

T1 sequence (P41594 whole entry): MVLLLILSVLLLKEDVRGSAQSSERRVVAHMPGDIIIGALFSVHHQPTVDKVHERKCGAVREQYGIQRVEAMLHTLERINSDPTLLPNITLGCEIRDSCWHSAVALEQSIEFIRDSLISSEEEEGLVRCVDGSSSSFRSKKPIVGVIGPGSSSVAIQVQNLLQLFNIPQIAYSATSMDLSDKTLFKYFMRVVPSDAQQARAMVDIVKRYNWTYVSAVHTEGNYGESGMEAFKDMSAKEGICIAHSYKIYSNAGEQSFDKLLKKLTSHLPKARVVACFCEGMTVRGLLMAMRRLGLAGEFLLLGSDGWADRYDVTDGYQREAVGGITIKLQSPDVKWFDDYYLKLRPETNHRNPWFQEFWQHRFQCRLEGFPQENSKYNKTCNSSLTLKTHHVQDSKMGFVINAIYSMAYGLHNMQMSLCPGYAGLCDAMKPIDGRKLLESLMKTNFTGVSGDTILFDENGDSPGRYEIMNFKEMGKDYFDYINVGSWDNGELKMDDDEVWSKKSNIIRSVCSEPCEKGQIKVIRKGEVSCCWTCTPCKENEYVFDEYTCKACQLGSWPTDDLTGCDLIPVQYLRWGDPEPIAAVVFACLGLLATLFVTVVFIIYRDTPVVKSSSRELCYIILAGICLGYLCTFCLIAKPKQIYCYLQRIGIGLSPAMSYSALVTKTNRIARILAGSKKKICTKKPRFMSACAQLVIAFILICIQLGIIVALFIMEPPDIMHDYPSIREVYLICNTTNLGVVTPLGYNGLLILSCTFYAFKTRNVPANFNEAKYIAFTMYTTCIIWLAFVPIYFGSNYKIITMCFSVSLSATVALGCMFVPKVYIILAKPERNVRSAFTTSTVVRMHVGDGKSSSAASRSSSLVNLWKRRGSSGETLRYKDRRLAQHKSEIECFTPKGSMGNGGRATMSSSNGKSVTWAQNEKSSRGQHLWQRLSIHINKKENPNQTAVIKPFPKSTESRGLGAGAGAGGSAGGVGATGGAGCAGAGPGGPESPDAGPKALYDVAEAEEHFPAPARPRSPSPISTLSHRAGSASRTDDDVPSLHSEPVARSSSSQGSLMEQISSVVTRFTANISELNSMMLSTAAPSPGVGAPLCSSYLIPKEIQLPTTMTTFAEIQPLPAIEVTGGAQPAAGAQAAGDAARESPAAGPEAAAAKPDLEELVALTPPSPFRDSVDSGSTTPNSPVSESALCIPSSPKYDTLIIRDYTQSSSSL
Sequence of Metabotropic glutamate receptor 5 (Rattus norvegicus, UniProt P31424) (P31424 whole entry): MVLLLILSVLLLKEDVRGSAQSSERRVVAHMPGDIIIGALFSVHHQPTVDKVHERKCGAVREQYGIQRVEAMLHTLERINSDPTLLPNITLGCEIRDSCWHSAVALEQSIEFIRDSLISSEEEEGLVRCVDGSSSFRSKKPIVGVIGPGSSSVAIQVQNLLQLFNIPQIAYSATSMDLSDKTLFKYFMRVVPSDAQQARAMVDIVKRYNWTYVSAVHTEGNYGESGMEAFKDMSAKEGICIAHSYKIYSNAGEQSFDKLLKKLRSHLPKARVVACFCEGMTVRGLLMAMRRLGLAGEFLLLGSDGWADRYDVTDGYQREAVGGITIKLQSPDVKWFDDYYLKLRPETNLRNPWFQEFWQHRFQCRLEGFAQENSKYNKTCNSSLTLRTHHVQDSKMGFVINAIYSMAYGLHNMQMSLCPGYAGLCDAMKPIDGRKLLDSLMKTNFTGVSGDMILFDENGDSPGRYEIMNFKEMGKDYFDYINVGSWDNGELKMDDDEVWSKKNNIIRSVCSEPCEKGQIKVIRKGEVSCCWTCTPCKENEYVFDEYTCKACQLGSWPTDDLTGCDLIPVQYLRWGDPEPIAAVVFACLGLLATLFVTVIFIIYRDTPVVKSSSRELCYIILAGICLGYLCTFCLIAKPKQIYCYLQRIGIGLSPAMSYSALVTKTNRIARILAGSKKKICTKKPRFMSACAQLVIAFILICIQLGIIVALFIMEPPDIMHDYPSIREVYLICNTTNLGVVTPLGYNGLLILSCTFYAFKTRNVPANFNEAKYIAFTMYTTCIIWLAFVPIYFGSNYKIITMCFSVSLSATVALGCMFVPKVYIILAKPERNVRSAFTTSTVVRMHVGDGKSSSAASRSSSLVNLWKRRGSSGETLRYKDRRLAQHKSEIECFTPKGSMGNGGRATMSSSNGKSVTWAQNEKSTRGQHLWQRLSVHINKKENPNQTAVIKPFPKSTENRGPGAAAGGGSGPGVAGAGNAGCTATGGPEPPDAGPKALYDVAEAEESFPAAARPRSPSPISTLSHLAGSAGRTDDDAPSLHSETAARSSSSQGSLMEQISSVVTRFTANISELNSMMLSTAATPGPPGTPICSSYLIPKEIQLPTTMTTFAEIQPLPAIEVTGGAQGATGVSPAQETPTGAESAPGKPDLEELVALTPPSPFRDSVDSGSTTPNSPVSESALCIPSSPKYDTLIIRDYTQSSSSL

With `[3H]C([3H])([3H])Oc1cncc(C#Cc2ccccn2)c1`, in data set [1], the logD is 2.25. For the same compound, the 50% inhibitory concentration (IC50) in data set [2] was determined as 12 nM; in data set [3] it was 1 nM.
Turning to `[3H]C([3H])([3H])OCc1cncc(C#Cc2csc(C)n2)c1`, the log distribution coefficient (logD) in data set [1] worked out at 2.4. Moreover, the IC50 in data set [4] is 47 nM; in data set [3], 7 nM.
On to `Cc1cncc(C#Cc2csc(C)n2)c1`, for which the logD in data set [1] worked out at 2.5.
`COCc1cncc(C#Cc2ccccn2)c1` displayed a logD in data set [1] of 2. For the same compound, the IC50 in data set [3] was found to be 19 nM.
